Measured values reported in ChEMBL document CHEMBL4433215, “SAR Studies and Biological Characterization of a Chromen-4-one Derivative as an Anti-Trypanosoma brucei Agent” (ACS Med Chem Lett, 2019).

Tests used:
[1] = tested on: Trypanosoma brucei; experiment: Antitrypanosomal activity against Trypanosoma brucei bloodstream form assessed as parasite growth inhibition at 10 uM after 72 hrs by resazurin dye-based assay relative to control; type: functional; settings: read-out: GI
Method in brief: (§1)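 T. brucei bloodstream forms were screened first. Compounds giving over 70% parasite growth inhibition then went to a full dose–response curve to derive EC50. Pentamidine was the reference.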

[2] = tested on: Trypanosoma brucei; experiment: Antitrypanosomal activity against Trypanosoma brucei bloodstream form after 72 hrs by resazurin dye-based assay relative to control; type: functional, organism-based; method in brief: as §1
[3] = Cytotoxicity against human THP1 cells by MTT assay; type: cell-based, THP-1
[4] = biological target: T1, Voltage-gated inwardly rectifying potassium channel KCNH2 (Homo sapiens, UniProt Q12809); experiment: Inhibition of human ERG at 10 uM after 2 hrs by fluorescence polarization assay
T1 sequence (Q12809 whole entry): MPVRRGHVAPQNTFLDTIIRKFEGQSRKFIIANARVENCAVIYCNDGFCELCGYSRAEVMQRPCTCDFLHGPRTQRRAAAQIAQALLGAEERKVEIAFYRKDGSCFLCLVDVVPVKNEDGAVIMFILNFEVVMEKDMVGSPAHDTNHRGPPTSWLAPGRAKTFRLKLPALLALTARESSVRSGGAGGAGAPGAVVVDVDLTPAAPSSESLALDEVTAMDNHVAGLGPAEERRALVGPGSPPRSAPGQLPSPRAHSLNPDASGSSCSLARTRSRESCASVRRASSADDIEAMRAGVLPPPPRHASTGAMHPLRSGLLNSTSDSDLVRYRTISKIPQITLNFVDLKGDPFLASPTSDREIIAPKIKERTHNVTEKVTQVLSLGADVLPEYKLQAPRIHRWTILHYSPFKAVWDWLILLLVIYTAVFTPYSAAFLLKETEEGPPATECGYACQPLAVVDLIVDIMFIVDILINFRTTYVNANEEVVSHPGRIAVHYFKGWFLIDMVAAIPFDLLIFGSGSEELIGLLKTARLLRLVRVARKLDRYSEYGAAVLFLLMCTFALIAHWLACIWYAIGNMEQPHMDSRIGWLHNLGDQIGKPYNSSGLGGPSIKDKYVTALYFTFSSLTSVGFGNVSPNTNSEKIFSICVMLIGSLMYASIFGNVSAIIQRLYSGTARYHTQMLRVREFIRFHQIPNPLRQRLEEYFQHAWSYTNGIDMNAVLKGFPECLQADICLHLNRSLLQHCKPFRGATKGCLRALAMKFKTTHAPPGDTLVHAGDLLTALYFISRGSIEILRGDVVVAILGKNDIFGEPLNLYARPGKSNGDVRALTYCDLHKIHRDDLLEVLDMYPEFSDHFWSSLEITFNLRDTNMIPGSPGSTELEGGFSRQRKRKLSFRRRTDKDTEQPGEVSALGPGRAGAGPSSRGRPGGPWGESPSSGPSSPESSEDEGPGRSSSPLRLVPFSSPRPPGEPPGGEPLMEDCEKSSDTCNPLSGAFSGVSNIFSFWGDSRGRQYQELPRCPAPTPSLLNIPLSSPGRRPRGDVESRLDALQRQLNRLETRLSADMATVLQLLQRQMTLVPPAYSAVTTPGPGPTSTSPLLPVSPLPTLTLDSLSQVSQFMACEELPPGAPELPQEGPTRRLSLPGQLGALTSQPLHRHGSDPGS
Method in brief: (§2)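 Single-concentration screen at 10 μM within an early in vitro ADME-tox panel, covering cytotoxicity in A549 cells and hERG inhibition.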

[5] = tested on: 786-0; experiment: Mitochondrial toxicity in human 786-O cells at 10 uM after 6 hrs by MitoTracker Red chloromethyl-X-rosamine based assay; type: cell-based; settings: 786-0, 6 h
[6] = Selectivity index, ratio of CC50 for cytotoxicity against human THP1 cells to EC50 for antitrypanosomal activity against Trypanosoma brucei bloodstream form; type: toxicity, cell-based; settings: read-out: Ratio CC50/EC50
[7] = Cytotoxicity against human A549 cells assessed as cell growth at 10 uM after 48 hrs by cell-titer-Glo assay relative to control; type: cell-based; settings: read-out: Activity; method in brief: as §2
[8] = tested on: hERG; experiment: Selectivity ratio of IC50 for inhibition of human ERG to EC50 for antitrypanosomal activity against Trypanosoma brucei bloodstream form; type: toxicity; settings: read-out: Ratio IC50/EC50
[9] = biological target: Cytochrome P450 2D6 (Homo sapiens, UniProt P10635); experiment: Inhibition of recombinant human microsomal CYP2D6 expressed in baculovirus infected BTI-TN-5B1-4 cell microsomes using CYP/Luciferin as substrate pre-incubated for 30 mins followed by NADPH regeneration mixture addition and measured after 30 mins by Promega P450-Glo assay; type: ADME
Chain of Cytochrome P450 2D6 (P10635 whole entry): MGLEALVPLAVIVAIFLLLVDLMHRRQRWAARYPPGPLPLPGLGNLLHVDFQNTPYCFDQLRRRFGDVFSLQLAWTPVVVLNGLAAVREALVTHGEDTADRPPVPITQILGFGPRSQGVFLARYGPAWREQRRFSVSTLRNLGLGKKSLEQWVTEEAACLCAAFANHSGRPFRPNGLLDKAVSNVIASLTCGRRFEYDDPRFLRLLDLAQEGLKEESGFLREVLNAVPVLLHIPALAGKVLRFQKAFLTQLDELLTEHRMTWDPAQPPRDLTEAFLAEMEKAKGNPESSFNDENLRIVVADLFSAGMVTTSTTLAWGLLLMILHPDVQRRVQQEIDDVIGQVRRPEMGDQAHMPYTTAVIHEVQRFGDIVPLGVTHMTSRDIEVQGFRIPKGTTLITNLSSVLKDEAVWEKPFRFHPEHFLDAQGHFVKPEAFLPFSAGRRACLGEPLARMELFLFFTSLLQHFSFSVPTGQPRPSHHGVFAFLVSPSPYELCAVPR

[10] = Cmax in BALB/c mouse at 1 mg/kg, iv by LC-MS/MS analysis; type: ADME, organism-based; design: dose 1 mg/kg, route intravenous; settings: in vivo
Method in brief: (§3)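 BALB/c mice were dosed IV at 1 mg/kg or orally at 20 mg/kg. Plasma Cmax, Tmax, total AUC and half-life were determined for each route.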

[11] = Half life in BALB/c mouse at 20 mg/kg, po by LC-MS/MS analysis; type: ADME, organism-based; settings: in vivo; method in brief: as §3
[12] = biological target: T2, Albumin (Homo sapiens, UniProt P02768); experiment: Binding affinity to HSA assessed as absorption maxima for HSA-complexed monomer at 1.25 uM to 11.25 uM by UV-visible spectrophotometry; type: ADME; settings: isolated protein
T2 sequence (P02768 whole entry): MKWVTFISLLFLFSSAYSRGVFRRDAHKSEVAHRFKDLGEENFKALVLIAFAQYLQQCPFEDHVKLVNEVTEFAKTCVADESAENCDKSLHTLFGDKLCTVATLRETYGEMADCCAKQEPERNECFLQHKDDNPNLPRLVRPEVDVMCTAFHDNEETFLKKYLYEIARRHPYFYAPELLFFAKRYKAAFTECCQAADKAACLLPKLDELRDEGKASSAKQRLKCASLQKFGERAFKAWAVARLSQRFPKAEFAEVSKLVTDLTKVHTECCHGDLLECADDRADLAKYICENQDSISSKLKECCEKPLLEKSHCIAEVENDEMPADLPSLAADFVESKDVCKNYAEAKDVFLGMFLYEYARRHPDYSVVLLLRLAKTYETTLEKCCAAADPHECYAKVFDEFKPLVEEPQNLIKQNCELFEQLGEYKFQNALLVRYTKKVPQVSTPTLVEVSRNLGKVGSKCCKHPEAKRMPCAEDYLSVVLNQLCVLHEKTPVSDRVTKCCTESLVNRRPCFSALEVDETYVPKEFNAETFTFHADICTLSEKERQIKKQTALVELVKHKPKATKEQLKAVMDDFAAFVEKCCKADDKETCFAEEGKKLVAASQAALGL
Method in brief: (§4)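 Compound in aqueous phosphate buffer, pH 8, at 1.25 to 11.25 μM. Absorption and fluorescence emission spectra were recorded without and with human serum albumin (HSA), with HSA added stepwise. The monomer/dimer equilibrium constant was obtained by fitting the absorption data at 20 °C.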

[13] = biological target: T2, Albumin; experiment: Binding affinity to HSA assessed as emission maxima for free monomer at 1.25 uM to 11.25 uM by spectroflurometry; type: ADME; settings: isolated protein; method in brief: as §4
[14] = Total AUC in BALB/c mouse at 1 mg/kg, iv by LC-MS/MS analysis; type: ADME, organism-based; design: dose 1 mg/kg, time AUCmax, route intravenous; settings: in vivo; method in brief: as §3
[15] = biological target: T2, Albumin; experiment: Binding affinity to HSA assessed as monomer/HSA equilibrium binding constant at 11.25 uM by spectroflurometry; type: ADME; settings: isolated protein; method in brief: as §4
[16] = Aggregation behavior in phosphate buffer at pH 8 assessed as dimerization equilibrium constant at 1.25 uM to 11.25 uM by UV-visible spectrophotometry; type: physicochemical; settings: pH 8, 1.25 µM; method in brief: as §4
[17] = biological target: T2, Albumin; experiment: Binding affinity to HSA assessed as absorption maxima for aggregate at 1.25 uM to 11.25 uM by UV-visible spectrophotometry; type: ADME; settings: isolated protein; method in brief: as §4
[18] = biological target: T2, Albumin; experiment: Binding affinity to HSA assessed as absorption maxima for free monomer at 1.25 uM to 11.25 uM by UV-visible spectrophotometry; type: ADME; settings: isolated protein; method in brief: as §4
[19] = Cmax in BALB/c mouse at 20 mg/kg, po by LC-MS/MS analysis; type: ADME, organism-based; design: dose 20 mg/kg, route oral; settings: in vivo; method in brief: as §3
[20] = biological target: T1, Voltage-gated inwardly rectifying potassium channel KCNH2; experiment: Inhibition of human ERG after 2 hrs by fluorescence polarization assay
[21] = Aggregation behavior in phosphate buffer at pH 8 assessed as increase in absorption spectra at 1.25 uM to 11.25 uM by UV-visible spectrophotometry; type: physicochemical; settings: pH 8, 1.25 µM; method in brief: as §4
[22] = biological target: Cytochrome P450 2C19 (Homo sapiens, UniProt P33261); experiment: Inhibition of recombinant human microsomal CYP2C19 expressed in baculovirus infected BTI-TN-5B1-4 cell microsomes using CYP/Luciferin as substrate pre-incubated for 30 mins followed by NADPH regeneration mixture addition and measured after 30 mins by Promega P450-Glo assay; type: ADME
Chain of Cytochrome P450 2C19 (P33261 whole entry): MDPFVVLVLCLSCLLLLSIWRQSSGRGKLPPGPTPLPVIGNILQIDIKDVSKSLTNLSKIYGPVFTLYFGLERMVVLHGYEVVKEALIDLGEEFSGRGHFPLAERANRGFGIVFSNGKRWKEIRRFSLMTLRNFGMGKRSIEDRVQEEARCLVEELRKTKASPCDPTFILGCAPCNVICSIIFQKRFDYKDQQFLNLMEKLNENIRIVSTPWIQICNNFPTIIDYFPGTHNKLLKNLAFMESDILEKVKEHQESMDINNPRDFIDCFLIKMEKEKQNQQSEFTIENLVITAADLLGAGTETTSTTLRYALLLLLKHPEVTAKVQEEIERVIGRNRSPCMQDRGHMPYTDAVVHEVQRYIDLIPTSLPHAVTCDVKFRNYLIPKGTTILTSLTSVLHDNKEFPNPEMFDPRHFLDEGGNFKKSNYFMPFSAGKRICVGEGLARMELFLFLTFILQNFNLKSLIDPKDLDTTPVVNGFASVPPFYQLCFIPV

[23] = biological target: T2, Albumin; experiment: Binding affinity to HSA assessed as emission maxima for aggregate at 1.25 uM to 11.25 uM by spectroflurometry; type: ADME; settings: isolated protein; method in brief: as §4
[24] = biological target: T3, Cytochrome P450 1A2 (Homo sapiens, UniProt P05177); experiment: Inhibition of recombinant human microsomal CYP1A2 expressed in baculovirus infected BTI-TN-5B1-4 cell microsomes using CYP/Luciferin as substrate pre-incubated for 30 mins followed by NADPH regeneration mixture addition and measured after 30 mins by Promega P450-Glo assay; type: ADME
T3 sequence (P05177 whole entry): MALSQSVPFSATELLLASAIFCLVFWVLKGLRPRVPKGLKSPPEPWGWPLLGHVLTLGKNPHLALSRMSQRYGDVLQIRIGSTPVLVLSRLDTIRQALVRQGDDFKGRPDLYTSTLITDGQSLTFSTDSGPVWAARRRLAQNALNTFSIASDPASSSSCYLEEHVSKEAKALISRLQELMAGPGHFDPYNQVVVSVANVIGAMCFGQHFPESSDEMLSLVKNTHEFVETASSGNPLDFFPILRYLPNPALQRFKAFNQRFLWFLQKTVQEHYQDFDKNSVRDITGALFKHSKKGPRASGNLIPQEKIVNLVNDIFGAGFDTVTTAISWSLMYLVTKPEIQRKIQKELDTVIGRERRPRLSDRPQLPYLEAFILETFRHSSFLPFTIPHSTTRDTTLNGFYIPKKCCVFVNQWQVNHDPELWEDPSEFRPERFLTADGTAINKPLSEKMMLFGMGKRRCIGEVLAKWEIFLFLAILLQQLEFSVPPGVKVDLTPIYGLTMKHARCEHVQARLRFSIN

[25] = biological target: Cytochrome P450 2C9 (Homo sapiens, UniProt P11712); experiment: Inhibition of recombinant human microsomal CYP2C9 expressed in baculovirus infected BTI-TN-5B1-4 cell microsomes using CYP/Luciferin as substrate pre-incubated for 30 mins followed by NADPH regeneration mixture addition and measured after 30 mins by Promega P450-Glo assay; type: ADME
Chain of Cytochrome P450 2C9 (P11712 whole entry): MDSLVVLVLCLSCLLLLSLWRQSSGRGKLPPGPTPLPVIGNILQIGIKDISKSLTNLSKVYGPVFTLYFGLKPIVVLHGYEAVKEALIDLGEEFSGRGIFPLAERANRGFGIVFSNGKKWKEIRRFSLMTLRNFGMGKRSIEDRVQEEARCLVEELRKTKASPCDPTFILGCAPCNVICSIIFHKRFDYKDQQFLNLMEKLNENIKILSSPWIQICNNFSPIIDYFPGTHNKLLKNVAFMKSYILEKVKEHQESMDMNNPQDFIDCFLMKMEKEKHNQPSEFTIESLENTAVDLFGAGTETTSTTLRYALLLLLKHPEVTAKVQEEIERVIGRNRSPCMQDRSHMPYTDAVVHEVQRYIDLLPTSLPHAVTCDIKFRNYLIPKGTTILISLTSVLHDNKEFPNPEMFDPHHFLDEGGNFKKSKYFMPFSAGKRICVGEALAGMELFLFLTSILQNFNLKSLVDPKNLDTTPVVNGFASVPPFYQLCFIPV

[26] = Tmax in BALB/c mouse at 1 mg/kg, iv by LC-MS/MS analysis; type: ADME, organism-based; settings: in vivo; method in brief: as §3
[27] = Total AUC in BALB/c mouse at 20 mg/kg, po by LC-MS/MS analysis; type: ADME, organism-based; design: dose 20 mg/kg, time AUCmax, route oral; settings: in vivo; method in brief: as §3
[28] = Half life in BALB/c mouse at 1 mg/kg, iv by LC-MS/MS analysis; type: ADME, organism-based; settings: in vivo; method in brief: as §3
[29] = Aggregation behavior in phosphate buffer at pH 8 assessed as increase in emission spectra at 1.25 uM to 11.25 uM by spectroflurometry; type: physicochemical; settings: pH 8, 1.25 µM; method in brief: as §4
[30] = Tmax in BALB/c mouse at 20 mg/kg, po by LC-MS/MS analysis; type: ADME, organism-based; settings: in vivo; method in brief: as §3
[31] = biological target: Cytochrome P450 3A4 (Homo sapiens, UniProt P08684); experiment: Inhibition of recombinant human microsomal CYP3A4 expressed in baculovirus infected BTI-TN-5B1-4 cell microsomes using CYP/Luciferin as substrate pre-incubated for 30 mins followed by NADPH regeneration mixture addition and measured after 30 mins by Promega P450-Glo assay; type: ADME
Chain of Cytochrome P450 3A4 (P08684 whole entry): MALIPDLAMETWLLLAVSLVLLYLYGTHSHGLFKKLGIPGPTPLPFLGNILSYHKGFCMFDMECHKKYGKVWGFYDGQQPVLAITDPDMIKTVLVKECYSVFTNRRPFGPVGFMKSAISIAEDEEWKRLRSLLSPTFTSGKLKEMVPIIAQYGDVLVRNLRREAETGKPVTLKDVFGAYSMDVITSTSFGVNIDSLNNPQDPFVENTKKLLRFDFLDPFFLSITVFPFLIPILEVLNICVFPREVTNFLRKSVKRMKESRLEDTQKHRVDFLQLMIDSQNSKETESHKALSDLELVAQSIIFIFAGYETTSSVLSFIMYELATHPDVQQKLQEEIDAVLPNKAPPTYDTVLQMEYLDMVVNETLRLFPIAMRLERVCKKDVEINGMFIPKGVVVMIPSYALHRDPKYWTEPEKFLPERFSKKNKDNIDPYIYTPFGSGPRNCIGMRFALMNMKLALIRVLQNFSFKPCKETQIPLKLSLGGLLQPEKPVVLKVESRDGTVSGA

[32] = biological target: T2, Albumin; experiment: Binding affinity to HSA assessed as emission maxima for HSA-complexed monomer at 1.25 uM to 11.25 uM by spectroflurometry; type: ADME; settings: isolated protein; method in brief: as §4

O=c1c(O)c(-c2ccc3c(c2)OCO3)oc2ccccc12
inhibition of growth at 10 µM [1]: 100% | EC50 [2]: 2900 nM | CC50 [3]: 12.5 to 25 µM | inhibition (INH) [4]: Not Active | Activity [5]: Non-Toxic | selectivity ratio [6]: 4

O=c1c(O)c(-c2ccc3c(c2)OCO3)oc2ccc(F)cc12
inhibition of growth at 10 µM [1]: 7% | CC50 [3]: 12.5 to 25 µM | inhibition (INH) [4]: Not Active | Activity [5]: Non-Toxic

COc1ccc2c(=O)c(OC(=O)C(C)(C)C)c(-c3ccc4c(c3)OCO4)oc2c1
inhibition of growth at 10 µM [1]: 100% | EC50 [2]: 1100 nM | CC50 [3]: > 100 µM | inhibition (INH) [4]: Not Active | Activity [5]: Non-Toxic | selectivity ratio [6]: > 92

COc1ccc2c(=O)c(OC(=O)C(C)C)c(-c3ccc4c(c3)OCO4)oc2c1
inhibition of growth at 10 µM [1]: 98% | EC50 [2]: 500 nM | CC50 [3]: < 12.5 µM | viability at 48 h, 10 µM [7]: < 0% | inhibition (INH) [4]: Not Active | Activity [5]: Non-Toxic | selectivity ratio [6]: 24

COc1ccc2c(=O)c(O)c(-c3ccc4c(c3)CCO4)oc2c1
inhibition of growth at 10 µM [1]: 100% | EC50 [2]: 3100 nM | CC50 [3]: 25 to 50 µM | inhibition (INH) [4]: Not Active | Activity [5]: Non-Toxic | selectivity ratio [6]: 8

Cc1ccc2c(=O)c(O)c(-c3ccc4c(c3)OCO4)oc2c1
inhibition of growth at 10 µM [1]: 99% | EC50 [2]: 400 nM | CC50 [3]: 12.5 to 25 µM | inhibition (INH) [4]: Not Active | Activity [5]: Non-Toxic | selectivity ratio [6]: 31

CCOc1c(-c2ccc3c(c2)OCO3)oc2cc(OC)ccc2c1=O
inhibition of growth at 10 µM [1]: 18% | EC50 [2]: > 10000 nM | CC50 [3]: 50 to 100 µM | inhibition (INH) [4]: Not Active | Activity [5]: Non-Toxic

COc1ccc2c(=O)c(O)c(-c3ccc4c(c3)OCO4)oc2c1
selectivity ratio [8]: > 250 | IC50 [9]: 50 nM | Cmax [10]: 1080 nM | half-life [11]: 2720 min | Activity [12]: 360 nm | Activity [13]: 475 nm | AUC [14]: 9.99 µM·h | Kb [15]: 2.5 ×10⁵ /M | Ke [16]: 1.8 ×10⁵ /M | Activity [17]: 325 nm | Activity [18]: 360 nm | Cmax [19]: 910 nM | IC50 [20]: > 100 µM | Activity [21]: Active | CC50 [3]: > 100 µM | IC50 [22]: 1500 nM | Activity [23]: 560 nm | IC50 [24]: 400 nM | IC50 [25]: 1600 nM | Tmax [26]: 1 h | inhibition (INH) [4]: Not Active | Activity [5]: Non-Toxic | AUC [27]: 8.65 µM·h | selectivity ratio [6]: 250 | half-life [28]: 1190 min | Activity [29]: Active | Tmax [30]: 30 min | IC50 [31]: 6 µM | Activity [32]: 540 nm

COc1ccc2c(=O)c(OC(C)=O)c(-c3ccc4c(c3)OCO4)oc2c1
inhibition of growth at 10 µM [1]: 100% | EC50 [2]: 300 nM | CC50 [3]: < 12.5 µM | inhibition (INH) [4]: Not Active | Activity [5]: Non-Toxic | selectivity ratio [6]: 46

COc1ccc2c(=O)c(OC(=O)N(C)C)c(-c3ccc4c(c3)OCO4)oc2c1
inhibition of growth at 10 µM [1]: 25% | EC50 [2]: > 10000 nM | CC50 [3]: > 100 µM | inhibition (INH) [4]: Not Active | Activity [5]: Non-Toxic

O=c1c(O)c(-c2ccc3c(c2)OCO3)oc2ccc(Br)cc12
inhibition of growth at 10 µM [1]: 38% | CC50 [3]: 12.5 to 25 µM | inhibition (INH) [4]: Not Active | Activity [5]: Non-Toxic
